The nature of data set [1]: Second order rate constant for Alkylation reaction by the compound (17 mM) at temperature 27 degrees C with 1 M lutidine at pH 7.4 in the presence of 10 mol equiv of 2-mercaptoethanol. The class given is functional. The procedure, abridged: (§1)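 Decomposition followed over time by 31P NMR in 1 M lutidine buffer made with D2O, "pH" 7.4 (meter reading plus 0.4 unit for the deuterium isotope effect), with 2-mercaptoethanol as trapping agent. Concentrations of species A, B and C were tracked against time, and k1 (first alkylation) and k2 (second alkylation) were derived from them.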

Data set [2] is described as follows: Second order rate constant for Alkylation reaction by the compound (17 mM) at temperature 37 degrees C with 1 M lutidine at pH 7.4 in the presence of 10 mol equiv of 2-mercaptoethanol. The class given is functional. The method in brief:
as §1

The nature of data set [3]: Second order rate constant for Alkylation reaction by the compound (17 mM) at temperature 47 degrees C with 1 M lutidine at pH 7.4 in the presence of 10 mol equiv of 2-mercaptoethanol. The class given is functional. The procedure, abridged:
as §1

Data set [4] can be described thus: First order rate constant for Alkylation reaction by the compound (17 mM) at temperature 37 degrees C with 1 M lutidine at pH 7.4 in the presence of 10 mol equiv of 2-mercaptoethanol. The class given is functional. The method in brief: as §1
Data set [5] can be described thus: First order rate constant for Alkylation reaction by the compound (17 mM) at temperature 27 degrees C with 1 M lutidine at pH 7.4 in the presence of 10 mol equiv of 2-mercaptoethanol. The class given is functional. The method in brief:
as §1

Data set [6] is described as follows: First order rate constant for Alkylation reaction by the compound (11 mM) at temperature 20 degrees C with 1 M lutidine at pH 7.4 in the presence of 63 mol equiv of 2-mercaptoethanol. The class given is functional. The procedure, abridged: as §1
Data set [7] can be described thus: Pka value at 20 degrees C. The procedure, abridged: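 31P NMR chemical shift recorded in unbuffered water as a function of solution pH at 20 °C. The shift versus pH data were fitted to the Henderson–Hasselbalch equation to give the pKa.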
The nature of data set [8]: First order rate constant for Alkylation reaction by the compound (17 mM) at temperature 47 degrees C with 1 M lutidine at pH 7.4 in the presence of 10 mol equiv of 2-mercaptoethanol. The class given is functional. The method in brief:
as §1

Data set [9] can be described thus: First order rate constant for Alkylation reaction by the compound (17 mM) at temperature 37 degrees C with 1 M lutidine at pH 7.4 in the presence of 10 mol equiv of sodium thiosulfate. The class given is functional. The method in brief:
(§2)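 Run by 31P NMR in 1 M lutidine (D2O), "pH" 7.4 (corrected meter reading), 37 °C, with 10 mol equiv sodium thiosulfate as trapping agent. Overlapping A, B and C resonances were resolved by least-squares fitting to three Lorentzians or by Lorentz–Gauss resolution enhancement. This gave concentration–time estimates, from which k1 and k2 were derived.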

Data set [10] can be described thus: Second order rate constant for Alkylation reaction by the compound (17 mM) at temperature 37 degrees C with 1 M lutidine at pH 7.4 in the presence of 10 mol equiv of sodium thiosulfate. The class given is functional. The method in brief: as §2
A short description of data set [11]: Half life period for first alkylation reaction was determined. The class given is ADME. The method in brief:
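Half-life derived from the k1 value (first alkylation, i.e. mustard disappearance), measured by 31P NMR in 1 M lutidine, "pH" 7.4, 37 °C, with trapping agent.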

The nature of data set [12]: Second order rate constant for Alkylation reaction by the compound (11 mM) at temperature 20 degrees C with 1 M lutidine at pH 7.4 in the presence of 63 mol equiv of 2-mercaptoethanol. The class given is functional. The procedure, abridged:
as §1

Data set [13] in a line: First order rate constant for Alkylation reaction by the compound (17 mM) at temperature 20 degrees C with 1 M lutidine at […] in the presence of 10 mol equiv of 2-mercaptoethanol. The class given is functional.
A short description of data set [14]: Half life period was determined. The class given is ADME. As to conditions: rat.
Data set [15] is described as follows: Average half life period was determined. The class given is ADME.

The structures appear in SMILES notation. Several values for one entry are separate records, joined by “and”; a condition that tells them apart may be missing. Equal entries are not always repeated.

`O=P(O)(NCCCl)NCCCl` [PALIFOSFAMIDE]: the K2 in data set [1] was 1.14 10e-3 min-1; in data set [2], 4.05 10e-3 min-1; in data set [3], 20 10e-3 min-1; in [10], 4.29 10e-3 min-1; in data set [12] it was 0.63 10e-3 min-1. In addition, the K1 in [4] was 9.03 10e-3 min-1; in [5], 2.36 10e-3 min-1; in data set [6], 1.07 10e-3 min-1; in [8] it was 34.3 10e-3 min-1; in [9] it was 8.29 10e-3 min-1; in [13] it was 1.2 10e-3 min-1. The Pka in [7] stood at 4.28. In [11], the T1/2 was 1.28 h and 2.85 h.
Consider `O=P1(NCCCl)OCCC(O)N1CCCl` (stereo unspecified) [ALDOIFOSFAMIDE], for which the half-life – broadly, the time needed for the level to fall by half in the phase considered – came out at 1 h in data set [14] and 0.733 h in data set [15].
`OC1CCOP(NCCCl)N1CCCl` (trans isomer) yielded a half-life in [15] of 1.03 h.

These data come from ChEMBL document CHEMBL1124552 (J Med Chem, 1989).
